For 1 compound, inhibition and Activity results are on record in ChEMBL document CHEMBL4017514, “Discovery of Novel Macrocyclic Hedgehog Pathway Inhibitors Acting by Suppressing the Gli-Mediated Transcription” (J Med Chem, 2017).

Molecules are shown by their SMILES. Active and inactive are the calls of the source. No cut-off for these calls is given here.

Assay [1] is filed under the species Mus musculus. As to the kind of experiment: Inhibition of hedgehog signaling pathway in mouse NIH/3T3 cells hoarboring Gli2 plasmid assessed as reduction in ectopic expression of Gli2 protein at 50 to 1000 nM by immunoblot analysis. The class given is cell-based. For orientation: A western blot detects proteins with antibodies after separation by electrophoresis.

The species named for assay [2] is Mus musculus. Description: Inhibition of hedgehog signaling pathway in mouse Light2 cells harboring Smo W535L mutant after 36 hrs by Gli luciferase activity. In kind it is cell-based. Put shortly: (§1)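 Light II cells (NIH-3T3 stably carrying Gli-responsive firefly luciferase and Renilla vector) transfected with wild-type, D473H or W535L Smo plasmid. Exposed to compound for 36 h, then dual luciferase assay with firefly/Renilla normalization. IC50 derived and given as mean ± SD.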

The species named for assay [3] is Mus musculus. As to the kind of experiment: Inhibition of hedgehog signaling pathway in mouse NIH/3T3 cells harboring sufu shRNA assessed as downregulation of ptch1 mRNA expression at 300 nM by RT-qPCR analysis. The class given is cell-based. (In general: Real-time PCR tracks product formation cycle by cycle.)
Assay [4] is filed under the species Mus musculus. Description: Inhibition of hedgehog signaling pathway in mouse NIH/3T3 cells assessed as downregulation of Shh-induced ptch1 mRNA expression levels at 300 nM after 36 hrs by RT-qPCR analysis. In kind it is cell-based. The gist of the method:
(§2)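 NIH-3T3 or C3H10T1/2 cells treated as indicated for 36 h, then collected for RT-qPCR of Gli1 and ptch1 mRNA. Data given as mean ± SD.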

Assay [5] deals with T1, Zinc finger protein GLI1 (Homo sapiens) (UniProt P08151).
T1 sequence (whole entry): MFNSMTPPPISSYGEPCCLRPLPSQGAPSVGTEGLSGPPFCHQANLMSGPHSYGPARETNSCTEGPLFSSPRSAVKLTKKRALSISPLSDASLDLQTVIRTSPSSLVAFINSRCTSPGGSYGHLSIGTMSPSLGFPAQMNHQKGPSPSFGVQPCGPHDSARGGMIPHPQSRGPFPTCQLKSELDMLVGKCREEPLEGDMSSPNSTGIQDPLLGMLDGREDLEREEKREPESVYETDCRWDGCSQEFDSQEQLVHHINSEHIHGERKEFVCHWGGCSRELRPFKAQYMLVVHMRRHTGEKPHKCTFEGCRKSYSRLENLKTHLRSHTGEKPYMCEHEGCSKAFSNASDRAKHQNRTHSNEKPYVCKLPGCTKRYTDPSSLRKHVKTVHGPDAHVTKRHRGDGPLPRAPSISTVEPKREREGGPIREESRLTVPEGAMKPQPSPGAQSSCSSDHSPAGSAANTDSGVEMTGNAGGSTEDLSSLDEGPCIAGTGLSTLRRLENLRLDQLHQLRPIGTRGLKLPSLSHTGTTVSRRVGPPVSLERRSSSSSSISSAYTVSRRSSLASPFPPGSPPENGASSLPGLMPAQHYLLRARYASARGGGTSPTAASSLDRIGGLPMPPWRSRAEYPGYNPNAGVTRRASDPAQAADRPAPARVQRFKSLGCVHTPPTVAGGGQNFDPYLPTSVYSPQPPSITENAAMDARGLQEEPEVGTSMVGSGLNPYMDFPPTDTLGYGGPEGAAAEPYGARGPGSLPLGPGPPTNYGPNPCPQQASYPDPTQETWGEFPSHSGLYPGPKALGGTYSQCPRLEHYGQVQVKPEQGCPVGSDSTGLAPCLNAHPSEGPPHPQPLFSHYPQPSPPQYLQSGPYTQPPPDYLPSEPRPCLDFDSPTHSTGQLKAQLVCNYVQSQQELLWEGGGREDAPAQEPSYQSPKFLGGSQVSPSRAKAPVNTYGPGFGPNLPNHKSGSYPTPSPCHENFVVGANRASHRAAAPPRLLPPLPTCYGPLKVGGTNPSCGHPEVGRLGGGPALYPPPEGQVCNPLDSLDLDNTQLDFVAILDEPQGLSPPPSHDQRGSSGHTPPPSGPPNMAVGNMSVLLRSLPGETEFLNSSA
As to the kind of experiment: Inhibition of biotin-labeled Gli1binding sequence binding to Flag-tagged Gli1 (unknown origin) expressed in mouse NIH/3T3 cells at 1 uM by EMSA. In kind it is cell-based. Put shortly:
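EMSA with biotin-labeled Gli-binding sequence from the twist1 promoter, probing Gli1 DNA binding. Unlabeled Gli-binding sequence served as competitor.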
(In general: A gel shift assay detects complexes by their altered migration in electrophoresis.)

Assay [6] is filed under the species Mus musculus. Description: Inhibition of hedgehog signaling pathway in mouse NIH/3T3 cells hoarboring Gli1 plasmid assessed as reduction in ectopic expression of Gli1 protein at 50 to 1000 nM by immunoblot analysis. The class given is cell-based.
For assay [7], the species on record is Homo sapiens. Description: Inhibition of PGE2-stimulated TCF/LEF activity in human LS174T cells at 1 uM measured after 6 hrs by dual luciferase reporter gene assay. The class given is cell-based. The gist of the method:
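LS174T cells carrying TCF/LEF reporter, stimulated with PGE2 and treated for 6 h. Dual luciferase read-out, firefly normalized to Renilla. Data given as mean ± SD.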

Assay [8] is filed under the species Mus musculus. As to the kind of experiment: Inhibition of hedgehog signaling pathway in mouse Light2 cells harboring wild type Smo after 36 hrs by Gli luciferase activity. In kind it is cell-based. Put shortly:
as §1

The species named for assay [9] is Mus musculus. As to the kind of experiment: Inhibition of hedgehog signaling pathway in mouse C3H10T1/2 cells assessed as downregulation of Shh-induced Gli1 mRNA expression levels at 300 nM after 36 hrs by RT-qPCR analysis. In kind it is cell-based. Put shortly: as §2
Assay [10] deals with Bromodomain-containing protein 4 (Homo sapiens) (UniProt O60885). As to the kind of experiment: Inhibition of BRD4 (unknown origin) at 10 uM.
The species named for assay [11] is Mus musculus. Description: Inhibition of hedgehog signaling pathway in mouse Ptch+/- p53-/- medulloblastoma cells assessed as reduction in GLI1 mRNA expression at 3 uM by RT-qPCR analysis. Put shortly:
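ptch+/−;p53−/− medulloblastoma cells kept in Neurobasal A/B-27 medium with EGF and bFGF, then treated. Gli1 and ptch1 mRNA measured by RT-qPCR. Data given as mean ± SD.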

For assay [12], the species on record is Mus musculus. Description: Inhibition of hedgehog signaling pathway in mouse Shh Light2 cells harboring Gli1 plasmid assessed as reduction in Gli1-mediated transcriptional activity by luciferase reporter gene assay. The class given is cell-based.
The species named for assay [13] is Mus musculus. As to the kind of experiment: Inhibition of hedgehog signaling pathway in mouse Light2 cells in Shh conditioned medium at 1 uM by Gli-luciferase reporter gene assay relative to control. The class given is cell-based.
The next assay concerns Medulloblastoma cell. As to the kind of experiment: Induction of apoptosis in mouse Ptch+/- p53-/- medulloblastoma cells implanted in athymic nude mouse at 25 to 50 mg/kg, ip bid for 15 consecutive days by TUNEL assay. The class given is functional, organism-based. Put shortly:
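Apoptosis in subcutaneous ptch+/−;p53−/− medulloblastoma allografts in nude mice (n = 5), dosed ip twice daily for 15 days. Tumor sections stained by TUNEL and apoptotic cells imaged at 60×.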

The species entered for assay [14] is Mus musculus. Description: Inhibition of hedgehog signaling pathway in mouse NIH/3T3 cells assessed as reduction in edogenous expression of Gli1 protein by immunoblot analysis. The class given is cell-based. The gist of the method: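 NIH-3T3 cells cultured in 10% FBS were exposed to compound at various concentrations for 24 h. Endogenous Gli1 and Gli2 detected by Western blot.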

The species entered for assay [15] is Mus musculus. As to the kind of experiment: Inhibition of hedgehog signaling pathway in mouse Shh Light2 cells harboring Gli2 plasmid assessed as reduction in Gli2-mediated transcriptional activity by luciferase reporter gene assay. The class given is cell-based.
For assay [16], the species on record is Homo sapiens. Description: Inhibition of TNFalpha-induced NFkappaB activation in HEK293 cells at 1 uM after 24 hrs by dual luciferase reporter gene assay. In kind it is cell-based. The gist of the method: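 HEK293 cells carrying NF-κB firefly reporter plus Renilla, stimulated with TNF-α and treated for 24 h. Cells lysed for dual luciferase assay, firefly signal normalized to Renilla. Data given as mean ± SD.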

Broadly, the inhibition is the percentage by which the read-out fell short of the control.

In the case of `COc1ccc(CN2C[C@@H]3CN(S(=O)(=O)c4ccc(Cl)cc4)CC[C@@H]3Oc3c(NC(=O)C4CC4)cccc3C2=O)cc1` (racemic), the inhibition entry in the assay filed under Mus musculus [1], in the assay filed under Mus musculus [3], in the assay filed under Mus musculus [4], in the assay filed under Mus musculus [6], in the assay listed under Homo sapiens [7] and in the assay listed under Mus musculus [9] was “Active” throughout. The inhibition entry in the assay filed under Mus musculus [11] is “Active”. Also, the inhibition result in the assay filed under Mus musculus [2] is “Dose-dependent effect”; in the assay listed under Mus musculus [8], “Dose-dependent effect”; in the assay filed under Mus musculus [12], “Dose-dependent effect”; in the assay filed under Mus musculus [13] it was 97%; in the assay listed under Mus musculus [14], “Dose-dependent effect”; in the assay filed under Mus musculus [15] it was “Dose-dependent effect”. Moreover, the inhibition entry (in [5]; in [10]; in the assay filed under Homo sapiens [16]) was “inactive” throughout. Moreover, the outcome with Medulloblastoma cell was Active.
